Results taken from ChEMBL document CHEMBL4138313 (J Med Chem, 2018).

What was measured:
Format in all cases: cell-based
[1] = test system: MEF; assay: Cytotoxicity against mouse PARP1 deficient MEF cells assessed as reduction in cell viability after 4 to 7 days by cell-titer glo assay
[2] = test system: MEF; assay: Cytotoxicity against mouse wild type MEF cells assessed as reduction in cell viability after 4 to 7 days by cell-titer glo assay
[3] = test system: MEF; assay: Cytotoxicity against mouse PARP2 deficient MEF cells expressing PARP1 assessed as reduction in cell viability after 4 to 7 days by cell-titer glo assay
[4] = molecular target: Poly [ADP-ribose] polymerase 1 (Homo sapiens, UniProt P09874); assay: Binding affinity to PARP1 in human OVCAR8 cells assessed as reduction in [125I]-KX1 binding by gamma counting analysis
[5] = test system: MEF; assay: Cytotoxicity against mouse PARP1 deficient MEF cells assessed as reduction in cell viability at 0.016 to 100 uM after 4 to 7 days by cell-titer glo assay
Procedure, shortened: (§1)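 Cells kept at 37 °C, 5% CO2, 15% O2 in RPMI 1640 with 10% FBS and 1% penicillin/streptomycin. Seeded at 1,000 cells/well and dosed 24 h later at 100–0.016 µM. Exposure lasted 4–7 days, then viability was read by CellTiter Glo luminescence. Signal was normalized to percent survival against the mean of vehicle controls. Three repeat experiments.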

[6] = test system: MEF; assay: Cytotoxicity against mouse PARP2 deficient MEF cells expressing PARP1 assessed as reduction in cell viability at 0.016 to 100 uM after 4 to 7 days by cell-titer glo assay; procedure, shortened: as §1
[7] = test system: MEF; assay: Cytotoxicity against mouse wild type MEF cells assessed as reduction in cell viability at 0.016 to 100 uM after 4 to 7 days by cell-titer glo assay; procedure, shortened: as §1
[8] = test system: OVCAR-8; assay: Cytotoxicity against human OVCAR8 cells assessed as cell survival at 10 uM after 4 to 7 days by cell-titer glo assay; conditions: ovcar-8, 10 µM

Chain of Poly [ADP-ribose] polymerase 1 (P09874 whole entry): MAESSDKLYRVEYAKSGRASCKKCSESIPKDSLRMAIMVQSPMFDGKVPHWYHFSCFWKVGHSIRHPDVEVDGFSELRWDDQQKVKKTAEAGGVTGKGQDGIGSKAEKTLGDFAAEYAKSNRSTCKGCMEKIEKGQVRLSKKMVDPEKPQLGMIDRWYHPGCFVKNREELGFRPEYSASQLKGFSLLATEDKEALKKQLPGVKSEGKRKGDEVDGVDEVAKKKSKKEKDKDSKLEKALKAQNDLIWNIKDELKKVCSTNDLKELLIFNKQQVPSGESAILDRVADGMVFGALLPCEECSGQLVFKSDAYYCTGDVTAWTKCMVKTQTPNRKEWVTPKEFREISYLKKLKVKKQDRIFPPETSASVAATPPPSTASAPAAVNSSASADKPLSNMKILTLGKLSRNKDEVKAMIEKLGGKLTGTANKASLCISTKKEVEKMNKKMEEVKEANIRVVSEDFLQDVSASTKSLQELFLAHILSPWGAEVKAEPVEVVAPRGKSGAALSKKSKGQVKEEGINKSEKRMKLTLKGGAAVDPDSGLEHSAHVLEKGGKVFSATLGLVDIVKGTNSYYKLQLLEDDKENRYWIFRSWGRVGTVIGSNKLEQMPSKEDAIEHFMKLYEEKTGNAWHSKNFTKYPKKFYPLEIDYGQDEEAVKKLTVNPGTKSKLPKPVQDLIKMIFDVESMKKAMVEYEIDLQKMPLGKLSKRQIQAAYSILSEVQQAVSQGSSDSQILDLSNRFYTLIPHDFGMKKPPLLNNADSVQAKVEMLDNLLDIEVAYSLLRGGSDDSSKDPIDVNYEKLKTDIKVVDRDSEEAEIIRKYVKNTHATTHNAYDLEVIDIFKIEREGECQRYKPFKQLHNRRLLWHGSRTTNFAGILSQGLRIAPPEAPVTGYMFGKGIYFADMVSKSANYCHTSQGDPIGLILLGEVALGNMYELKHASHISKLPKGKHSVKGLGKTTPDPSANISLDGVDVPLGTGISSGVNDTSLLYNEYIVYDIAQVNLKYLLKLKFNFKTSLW

SMILES	EC50 [1] [µM]	EC50 [2] [µM]	EC50 [3] [µM]	IC50 [4] [nM]	Activity [5] [%]	Activity [6] [%]	Activity [7] [%]	Activity [8]
CC(C)(C)OC(=O)N1CCC2(CC1)CN(C(=O)c1cc(Cc3n[nH]c(=O)c4ccccc34)ccc1F)C2	49.2	23.4	41.5	–	–	–	–	–
O=C(c1cc(Cc2n[nH]c(=O)c3ccccc23)ccc1F)N1CCC12CCCCC2	–	32.6	78.8	284	< 50	–	–	–
O=C(c1cc(Cc2n[nH]c(=O)c3ccccc23)ccc1F)N1CCC2(CCNCC2)C1	–	–	–	3880	< 50	< 50	< 50	–
O=C(c1cc(Cc2n[nH]c(=O)c3ccccc23)ccc1F)N1CCC2(CCN(C(=O)C3CC3)CC2)C1	–	41.6	61	225	< 50	–	–	–
CC(C)(C)OC(=O)N1CC2(CCN2C(=O)c2cc(Cc3n[nH]c(=O)c4ccccc34)ccc2F)C1	–	42.9	35.8	877	< 50	–	–	–
O=C(c1cc(Cc2n[nH]c(=O)c3ccccc23)ccc1F)N1CCC12CCC2	–	48	58.3	36.5	< 50	–	–	–
O=C(c1cc(Cc2n[nH]c(=O)c3ccccc23)ccc1F)N1CCC12CNC2	–	–	–	526	< 50	< 50	< 50	–
O=C(c1cc(Cc2n[nH]c(=O)c3ccccc23)ccc1F)N1CCC2(CCCCC2)CC1	–	41.3	41.3	57.1	< 50	–	–	–
O=C(C1CC1)N1CC2(CCN2C(=O)c2cc(Cc3n[nH]c(=O)c4ccccc34)ccc2F)C1	–	53.2	46.7	130	< 50	–	–	–
O=C(c1cc(Cc2n[nH]c(=O)c3ccccc23)ccc1F)N1CC2(CNC2)C1	–	–	–	2390	< 50	< 50	< 50	–
O=C(C1CC1)N1CCC2(CC1)CCN2C(=O)c1cc(Cc2n[nH]c(=O)c3ccccc23)ccc1F	–	47.5	44.4	431	< 50	–	–	–
CC(C)(C)OC(=O)N1CC2(C1)CN(C(=O)c1cc(Cc3n[nH]c(=O)c4ccccc34)ccc1F)C2	–	31.1	24.7	–	< 50	–	–	–
O=C(c1cc(Cc2n[nH]c(=O)c3ccccc23)ccc1F)N1CC2(CCCCC2)C1	48.3	25.6	39.9	65.4	–	–	–	Non-Toxic
O=C(c1cc(Cc2n[nH]c(=O)c3ccccc23)ccc1F)N1CC2(CCC2)C1	–	48.3	49	33.9	< 50	–	–	Non-Toxic
O=C(c1cc(Cc2n[nH]c(=O)c3ccccc23)ccc1F)N1CCC12CCNCC2	–	–	106	–	< 50	–	< 50	–
O=C(c1cc(Cc2n[nH]c(=O)c3ccccc23)ccc1F)N1CCC2(CCCC2)C1	–	31.7	55.5	51.4	–	–	–	–
O=C(c1cc(Cc2n[nH]c(=O)c3ccccc23)ccc1F)N1CCC2(CCC2)C1	–	45.2	54.7	32.4	< 50	–	–	–
COC1CCN(C(=O)c2cc(Cc3n[nH]c(=O)c4ccccc34)ccc2F)CC1 [AZD2461]	–	–	–	1.7	–	–	–	–
O=C(c1cc(Cc2n[nH]c(=O)c3ccccc23)ccc1F)N1CC2(COC2)C1	–	52.2	53.3	–	< 50	–	–	–
O=C(c1cc(Cc2n[nH]c(=O)c3ccccc23)ccc1F)N1CCC2(CC1)CCN(C(=O)C1CC1)CC2	49.7	24.8	21.6	–	–	–	–	Non-Toxic
O=C(c1cc(Cc2n[nH]c(=O)c3ccccc23)ccc1F)N1CCC2(CCNCC2)CC1	–	–	59.7	234	< 50	–	< 50	–
O=C(c1cc(Cc2n[nH]c(=O)c3ccccc23)ccc1F)N1CCC2(C1)CN(C(=O)C1CC1)C2	–	–	61.8	2540	< 50	–	< 50	–
CC(C)(C)OC(=O)N1CCC2(CC1)CCN2C(=O)c1cc(Cc2n[nH]c(=O)c3ccccc23)ccc1F	–	23.3	33.2	2970	< 50	–	–	–
O=C(c1cc(Cc2n[nH]c(=O)c3ccccc23)ccc1F)N1CCC2(CNC2)C1	–	–	–	1240	< 50	< 50	< 50	–
O=C(c1cc(Cc2n[nH]c(=O)c3ccccc23)ccc1F)N1CCC2(CCN(C(=O)C3CC3)C2)C1 (configuration not stated)	–	–	70.9	2590	< 50	–	< 50	–
O=C(c1cc(Cc2n[nH]c(=O)c3ccccc23)ccc1F)N1CCC2(CCNC2)C1 (configuration not stated)	–	–	–	1120	< 50	–	< 50	–
O=C(c1cc(Cc2n[nH]c(=O)c3ccccc23)ccc1F)N1CCC2(CCCCC2)C1	51.6	42.7	46.8	141	–	–	–	–
O=C(c1cc(Cc2n[nH]c(=O)c3ccccc23)ccc1F)N1CC2(CCNCC2)C1	–	–	68.5	1420	< 50	–	< 50	–
CC(C)(C)OC(=O)N1CC2(CCN(C(=O)c3cc(Cc4n[nH]c(=O)c5ccccc45)ccc3F)C2)C1	–	29.2	31.8	–	< 50	–	–	–
O=C(c1cc(Cc2n[nH]c(=O)c3ccccc23)ccc1F)N1CC2(CCN(C(=O)C3CC3)CC2)C1	–	49.3	57.2	100	< 50	–	–	–
